Measurements collected from several papers.
Protocols differ between the studies behind these lines.
Target: Inhibitor of nuclear factor kappa-B kinase subunit epsilon (IKBKE, Homo sapiens, UniProt Q14164)
Residues used in one study (Q14164 1-716): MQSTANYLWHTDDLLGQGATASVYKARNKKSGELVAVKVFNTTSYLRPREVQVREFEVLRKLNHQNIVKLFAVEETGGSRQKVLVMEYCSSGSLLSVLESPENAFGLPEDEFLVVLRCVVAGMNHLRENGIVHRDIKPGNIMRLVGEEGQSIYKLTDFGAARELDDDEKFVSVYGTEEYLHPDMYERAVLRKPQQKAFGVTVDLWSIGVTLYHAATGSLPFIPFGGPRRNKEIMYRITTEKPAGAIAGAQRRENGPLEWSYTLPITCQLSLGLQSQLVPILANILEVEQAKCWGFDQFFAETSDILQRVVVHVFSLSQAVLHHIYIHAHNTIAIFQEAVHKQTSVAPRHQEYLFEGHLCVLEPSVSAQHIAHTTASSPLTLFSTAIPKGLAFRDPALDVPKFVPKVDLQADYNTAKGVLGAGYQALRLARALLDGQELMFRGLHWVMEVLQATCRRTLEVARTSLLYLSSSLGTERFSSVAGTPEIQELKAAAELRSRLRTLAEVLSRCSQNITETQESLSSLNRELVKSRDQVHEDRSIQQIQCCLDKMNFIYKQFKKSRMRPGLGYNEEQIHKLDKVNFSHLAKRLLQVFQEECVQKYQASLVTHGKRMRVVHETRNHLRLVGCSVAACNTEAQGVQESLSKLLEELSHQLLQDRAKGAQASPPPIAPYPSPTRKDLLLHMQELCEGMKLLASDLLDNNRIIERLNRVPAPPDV

Compound	read-out	mode	method	tested at	quantity	result
Nc1ncc(-c2nc(N3CCOCC3)nc(N3CCOCC3)n2)c(C(F)F)n1	binding	–	competition with immobilised ligand	10 µM	remaining binding	99%
O=c1[nH]c2ccccc2n1C1CCN(Cc2ccc(-c3[nH]c4cc5ncnc5cc4nc3-c3ccccc3)cc2)CC1	enzyme activity	–	–	0.5 µM	remaining activity	91.9%
Cn1cc(-c2cccc(N3CCc4c(sc5c4CC(C)(C)C5)C3=O)c2CO)cc(Nc2ccncn2)c1=O	enzyme activity	inhibitor	–	1 µM	inhibition	9%
N#CC1(c2ccccn2)CCN(Cc2cc(C(=O)O)c(=O)n3ccccc23)CC1	cell-free assay	–	competition with immobilised ligand	1 µM	remaining binding	88%
COc1ncccc1-c1cnn2ccc(N3CCN(C(=O)OC(C)C)CC3)nc12	binding	–	competition with immobilised ligand	1 µM	remaining binding	69%
Cn1cc(-c2cc(F)cc(N3CCn4c(cc5c4CCCC5)C3=O)c2CO)cc(Nc2ccc(N3CCN(C4COC4)CC3)cn2)c1=O	enzyme activity	inhibitor	–	0.1 µM	inhibition	12%
Cn1cncc1[C@@](O)(COc1ccc(C#N)cc1-c1ccc(OC(F)(F)F)cc1)c1ccc(C#N)cc1	cell-free assay	–	competition with immobilised ligand	1 µM	remaining binding	100%
CC(C)(C)c1cc(C=C(C#N)C#N)cc(Br)c1O	enzyme activity	inhibitor	–	0.5 µM	remaining activity	86.8%
Cc1nn(C)cc1-c1nc2c(N3CCN(Cc4ccc(Cl)cc4)CC3)c(Cl)cnc2[nH]1	binding	–	competition with immobilised ligand	1 µM	remaining binding	100%
